In the RNAGym collection of RNA variant scans (doi:10.1126/science.aae0568) one finds yeast fitness data, which are given here for 75 variants.

The chains are these.
B1: tRNA (parent)
chain: GUUCCGUUGGCGUAAUGGUAACGCGUCUCCCUCCUAAGGAGAAGACUGCGGGUUCGAGUCCCGUACGGAACG

Variants at the floor of the assay were thinned out.

Variants of B1 are the subject of this data set. As to the kind of experiment: yeast fitness relative to wild type (ratio to wild type); higher = fitter; tRNA-Arg(CCU), competitive growth, 37 C, YPD. In a few lines: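 Start and end populations of a pooled competition were compared by 100-nucleotide paired-end sequencing of gene amplicons. The Saccharomyces cerevisiae strains carried tRNA-Arg(CCU) gene variants at the native genomic locus, synthesised with a 3% per-site mutation rate at 69 sites, and competed in YPD at 37°C for 24 hours in six parallel replicates. Darwinian fitness relative to wild type was based on the change in genotype frequencies. Genotypes required ≥ 100 starting reads, and estimates < 0.5 were set to 0.5.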
As for GUUCCGUGGGCGUAAUGGUAACGCCUCUCCCUCCUGAGGAGAAGACUACGGGUUCGAGUACCGUACGGAACG, the yeast fitness is ≤ 0.5.
To GUUCCGUGGGCGUAAUGGCAACGCGUCUCCCUCCUAAGGAGAAGAAUGCGGGUUCGAGUCCCGUACGGAACG belongs 0.853.
Next, GUUCCGUGGGCGUAAUGGUAACGCGACUCCCUCCUAAGGAGAAGACUGCGGGUUCGAGUCCCGUACGCAACG: ≤ 0.5; GUUCCGUUAGCGUAAUGGUAACGCGUCUCCCUCCUAAGGAGAAGACUGCGGGUUCGAGUCCCGUACGGAACG: 0.991; GUUCCGUUAGCGUAGUGGUAACGCGUCUCCCUCCUAAGGAGCAGACUGCGGGUUCGAGUCCUGUACGGAACG: ≤ 0.5.
With GUUCCGUGGGCGUAAUGGAAACGCGUCUCCCUCCUAAGGAGAAGACUGCGGGUACGUGUCCCGUACGCAACG, the yeast fitness is ≤ 0.5.
As for GUUCCGUGGGCGUAAUGGUAACGCGUCUCCCUCCUAACCGGAAAAGUGCGGAUUCGAGUCCCGUACGGAACG, the yeast fitness is ≤ 0.5.
To GUUCCGUGGGCGUAAUGGUAACGCGACUCCCUCCUAAGGAGAAGACUGCGGGUUCGAGUCCCGUACCGAACG belongs ≤ 0.5.
Next, GUUCCGUUAGCGUACUGGUAACGCGUCUCCCUCCUAAGGAGAAGACUGCGGGUUCGAGUCCCGUACGGUACG: 0.86; GUUCCGUGGGCGUAAUGGUAACCCGUCUCCCUCCUAGGGAGAAGACUGCGGGUUCGAGUCCCGUACGGAGCG: 0.631; GUUCCGUGGGCGUAAGGGUAACGCGUCUCCCUCCUAAGGAGAAGACUGCGGGUUCGAGUCCGGUACGGAACG: 0.616.
To GUUCCGUUAGCGUAUUGGUGACGCGUCUCCCUCCUAAGGAGAAGACUGCGGGUUCGAGUCCCGUACGGAACG belongs 0.503.
GUUCCGUUAGCGUUAUGGUAACGCGUCUGCCUCAUAAGGAGAAGACUGCGGGUUCAAGUCCCGUACGGAACG: the yeast fitness was ≤ 0.5.
To GUUCCGUGGGCGUAAUGGUAACGCGUCUCCCCGCUAAGGAGAAGACUGCGGGUUCGAGUCCCGUACGGAACG belongs ≤ 0.5; to GUUCCGUUAGCGUGAUGGUAACGCGUCUCCCUCCUAAGGAGAAGACUGCGGGUUCAAGUCCCGUACAGAACG, ≤ 0.5; to GUUCCGUGGGCGUAAUGGUAACGCGUCUCCCUCCUAAGGAGAAGACUGCGGAUUCGAGUCCCGUACGGAUCG, ≤ 0.5.
To GUUCCGUGGGCGUAAUGGUAACGCGUCUCCCUCCUAACGAGAAGACUGCGGGUUCGAGUCCCGUACUGAACG belongs 0.529; to GUUCCGUGGGCGUAAUGGUAACGCGUCUCCCGCCUAAAGAGAAGACUGCGGGUUCCAGUCCCGUACGGAACG, ≤ 0.5.
Next, GUUCCGUGGGCGUAAUGGUAACGCGUCUCCCCCGUAAGGAGAAGACUGCGGGUUCGAGUCCCGUACGAAACG: 0.598.
Regarding GUUCCGUGGGCGUAAUGGUAACGCGUCUCCCUCCAAAGGAGAAGACUGCGGGUACGAGUCCCGUACGGAACG, the yeast fitness turned out to be 0.548.
To GUUCCGUGGGCGUAAUGGUAACGCGUCUCCCCGCUAAGGAGAAGACUGCGGGUUCGAGUCACGUAUGGAACG belongs ≤ 0.5; to GUUCCGUUAGCGUAGUGGUUACGCGUCCCCCUCCUAAGGAGAAGACUGCGGGUUCGAGUCCCGUACGGUACG, 0.542.
Take GUUCCGUGGGCGUAAAGGUAACGCGUCUCCCUCAUCAGGAGAAGACUGCGGGUUCGAGUCCCGCAAGGAACG: the yeast fitness is ≤ 0.5.
Consider GUUCCGUGGGCGUAAUGGUAACGCGUCUCCCUCCUAAGGAGAAGACUGCGAGUUCGAGUCCCGUCUGGAACG, for which the yeast fitness is ≤ 0.5.
Next, GUUCCGUGGGCGAAAUGGUAACGCGUCUCCCUCGUAAGGAGAAGACUGCGGGUUCGAGUCCCGUACGGAACG: ≤ 0.5; GUUCCGUGGGCGUAAUGCUAAUGCGUCUUCCUCCUAAGGAGAAGAAUGCGGGUUGGAGUCCCGUACGGAACG: 0.574.
With GUUCCGUGGGCGUAAUGGUAACGCGUCUCCCUCCUAAGGAGAAGACUGCGGGCUCGAGUCCCGUACGGAACG, the yeast fitness was 0.806.
With GUUCCGUGGGCGUAAUGGUAACGCGUCUCCCUCCUAAGGAGAAGACUGCGGAUUCGAGUCCCGUACGGAACG, the yeast fitness was found to be 0.512.
Next, GUUCCGUUAGCGUACUGGUAACGCGUCUCCCUCCUAAGGAGAAGACUGCGGGUUCGAGUCCCGUACGGAACG: 0.788; GUUCCGUUAGCGUACUGGUAACGCGUCUCCCUCCUAAGGAGAAGACUGCGGGUUCAAGUCUCGUACGGAACG: ≤ 0.5; GUUCCGUGGGCGUAAUGGUAACGCGUCUCCCUCCUAAGGAGAAGACUGCGGGUUCGAGUCCCGUACGCAACG: 0.583.
As for GUUCCGUUAGCGUUAUGGUAACGCGUCUGCCUCAUAAGGAGAAGACUGCGGGUUCGAGUCCUGUACGGAACG, the yeast fitness is ≤ 0.5.
Take GUUCCGUGGGCGUAAUGGUAACGCGUCUCCCUCCUAAAGAGAAGACUGCGGGUUCGAGUCCCGUACAGUACG: the yeast fitness is ≤ 0.5.
Regarding GUUCCGUGGGCGUAAUGGUAACGCGUCCCCCUCCUAACGAGAAGACUGCGGGUUCGAGUCCUGUACGGAACG, the yeast fitness was ≤ 0.5.
For GUUCCGUUAGCGUAGAGGUAACCCGUCUCCCUCCUAAGGAGAAGACUGCGGGUUCGAGUCCCGUACGGCACG, the yeast fitness was ≤ 0.5.
To GUUCCGUUAGCGUGAUGGUAACGCGUCUCCCUCCUAAGGAGAAGACUGCGGGUUCGAGUCUCGUACGGAGCG belongs ≤ 0.5.
Take GUUCCGUGGGCGAAAUGGUAACGCGUCUCUCUCCUAAGCAGAAGACUGCGGGUUGGAGUCCCGUACGGAACG: the yeast fitness was 0.526.
In the case of GUUCCGUUAGCGUAGUGGUUACGCGUCCCCCUCCUAAGGAGAAGACUGCGGGUUCGAGUCCCGUACGGAACG, the yeast fitness was found to be 0.551.
Next, GUUCCGUGGGCGUAAUGGUAACGCGUCUCCCUCCAAAGGAGAAGACUGCGGGUUCGAGUCCCGUACGGACCG: 0.524.
To GUUCCGUUAGCGUGAUGGUAACGCGUCUCCCUCCUAAGGAGAAGACUGCGGGUUCGAGUCCCGUACGGAACG belongs 0.908.
In the case of GUUCCGUUAGCGUCAUGGUAACGCGUCUCCCUCCUAAGGAGAAGACUGCGGGUUCGAGUCCCGUACGGAACG, the yeast fitness amounted to 0.591.
On to GUUCCGUUAGCGUCAUGGUAACGCGUCUCCCUCCUAAGGAGAAGACUGCGGGUUCGAAUCCCGUACGGAACG, for which the yeast fitness worked out at 0.546.
Next, GUUCCGUGGGCGUAACGGUAACGCGUCUCCCUCCUAAGGAGAAGACUGCGGGUUCGAGUCCCGUACGGAACG: 0.6; GUUCCGUGGGCGUAAUGGAAACGCGUCUCCCUCCUAAGGAGAAGACUGCGGGUACGUGUCCCGUAUGGAACG: 0.576.
Next, GUUCCGUUAGCGUCAUGGUAACGCCUCUCCCUCCUAAGGAGAAGACUGCGGGUUCAAGUCCCGUACGGAACG: 0.579; GUUCCGUGGGCGUAAUGGUAACGCGUCUCCCUCCUAAGGAGAAGACUGCGGCUUCGAGUCCCGUACAGAACG: ≤ 0.5.
Next, GUUCCGUGGGCGUAAUGGUAACGCGUCUCCCUCCGAAGGAGAAGACUGCGGGUUGGAGUCCCGUACGGAACG: ≤ 0.5; GUUCCGUGGGCGAAAUGGUAACGCGUCUCCCUCCUAAGGAGAGGACUGCGGGAUCGAGUCCCGUACGGAACG: 0.58; GUUCCGUUAGCGUAGUGGUUACGCGUCCCCCUCCUAAGGAGAAGUCUGCGGGUUCGAGUCCCGUACGGAACG: ≤ 0.5.
As for GUUCCGUUAGCGUACUGGUAACGCGUCUCCCUCCUAAGGAGAUGACUGCGGGUUCGAGUCCCGUACGGAACG, the yeast fitness is ≤ 0.5.
For the variant GUUCCGUGGGCGUAAUGGAAAAGCGUCUCCCUCCUAAGGAGAAGACUGCGGGUUCGAGUCCCGUAUGGAACG, the yeast fitness was ≤ 0.5.
As for GUUCCGUGGGCGUAAUGGUAACGCGUCUCCCUCCGAAGGAGAAGACUGCGGGUUCGAGUCCCGUACGGAACG, the yeast fitness is ≤ 0.5.
Next, GUUCCGUGGGCGUAAUGGUAACGCGUCUCCCUCCCAAGGAGAAGACUGCGGGUUCGAGUCCCGUACGGAACG: 0.767; GUUCCGUGGGCGUAAUGGUAACGCGUCUCCCUCCUAAGCAGAAGACUGCGGGUUCGAGGCCCGUAUGGAACG: ≤ 0.5; GUUCCGUUAGCGUUAUGGUAACGCGUCUGCCUCAUAAGGAGAAGACUGCGGGUUCGAGUCCCGUACGGAACG: 0.55.
Next, GUUCCGUGGGCGUAAUGGUAACGCGUCUCCCUCCUAAAGAGAAGACUGCGGGUUCGAGUCCCGUACGGUACG: 0.507.
To GUUCCGUGGGCGUAAUGGUAACGCGUCUCCCUCCUAAAGAGAAGACUGCGGGUUCGAGUCCCGUACGGAACG belongs 0.57; to GUUCCGUUAGCGUCAUGGUAACGCGUUUCCCUCCUAAGGAGAAGAUUGCGGCUUCGAGUCCCGUACGGAACG, 0.53.
GUUCCGUGGGCGUAAUGGUAACGCGUCUCCCCGCUAAGGAGAUGACUCCGGGUUAGAGUCCCGUACGGAACG: the yeast fitness was ≤ 0.5.
Consider GUUCCGUGGGCGUAAUGGUAACGCGUCUCCCUCCUAAGGAGAAGACUGCGCGUUCGAGUACCGUACGGAACG, for which the yeast fitness was ≤ 0.5.
To GUUCCGUGGGCGGAAUGGUAACGCGUCUCCCUCCUAUGGAGAAGACUGCGGGUUCGAGUCCCCUACGGAACG belongs ≤ 0.5; to GUUCCGUGGGCGUAAUGGUAACGCGUCGCCCUCAUAAGGAGAAGACUGCGGGUUCGAGUCCCGUACGGAACG, ≤ 0.5.
Next, GUUCCGUGGGCGUAAUGGUAACGCGCCUCCCUCCUAAGGAGAAGACUGCGGGUUCGAGUCCCGUACGGAACG: 0.592; GUUCCGUGGGCGUAAUGGUAACGCGACUCCCUCCUAAGGAGAAGACUGCGGGUUCGAGUCCCGUACGGAACG: 0.605.
As to GUUCCGUUAGCGUGAUGGUAACGCGUCUCCCUCCUAGGGAGAAGACUGCGGGUUCGAGUCCCGUACGGAACG, the yeast fitness worked out at 0.624.
For GUUCCGUGGGCGUAAUGGUAACGCGUCUCCCUCCUAAGGAGAAGACUGCCGGUUCGAGUCCCGGACGGAACG, the yeast fitness is 0.56.
Turning to GUUCCGUUAGCGUAGAGGUAACCCGUCUCCCUCCUAAGGAGAAGACUGCGGGUUCGAGUCCCGUACGGAACG, the yeast fitness was ≤ 0.5.
To GUUCCGUGGGCGUAAUGGUAACGCGACUCCCUCCUAAGGAGAAGACUGCGGAUACGAGUACCGUACGGAACG belongs ≤ 0.5.
With GUUCCGUGGGCGAAAUGGUAACGCGUCUCCCUCCUAAGGAGAAGACUGCGGGUUCGAGUCCCGUACGGAACG, the yeast fitness stood at 0.56.
Next, GUUCCGUGGGCGUAAUGGUAACGCCUCUCCCUCCUGAGGAGAAGACUACGGGUUCGAGUCCCGUACGGAACG: ≤ 0.5; GUUCCGUGGGCGUAAAGCUAAGGCGUCUCCCUCCUAAGGAGAAGACUGCGGGUUCGAGUCCCGUACGGAACG: ≤ 0.5.
Next, GUUCCGUGGGCGUAAUGCUAACGCGUCUCCCUCCUAAGGAGAAGACUGUGGGUUCGAAUCCCGUACAGAACG: ≤ 0.5; GUUCCGUGGGCGUAAUGCUAACGCGUCUCCCUCCUAGGGGGAAGACUGCGGGUUCGAGUCCCCUACGGAACG: 0.506.
To GUUCCGUUAGCGUUAUGGUAACGCGUCUCCCUCGUACGGAGAAGACUGCGGGUUCGAGUCCCGUACGGAACG belongs ≤ 0.5; to GUUCCGUGGGCGUAAUGGUAACGCGUCUCCCUCCUAAGGAGAAGACUGCGGGUCCGAGUCCCGUACGGAACG, 0.565.
